Measured values taken from ChEMBL document CHEMBL1124929, “Indolo[2,1-a]isoquinolines. Syntheses, steroid hormone receptor binding affinities, and cytostatic activity” (1990).

System: MDA-MB-231
Assay: Cytostatic effect on hormone-independent MDA-MB 231 human breast cancer cell proliferation at 1x10E-6M
Type: functional
Method in brief: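 Cells were plated at about 2 × 10⁴ per well in six-well dishes. MCF-7 cells were grown in modified improved MEM with 5% NCS, switched to charcoal-treated NCS two weeks before the test, and exposed for 5 days with a re-dose on day 4. MDA-MB 231 cells were grown in McCoy 5a with 10% NCS and exposed for 2 days. Compounds were given 1 day after plating in 0.1% DMSO, with DMSO-matched controls. Read-out was cell number as % T/C, mean of three experiments with six dishes.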

Which T/C does the source give for `CCC1Cc2cc(OC(C)=O)ccc2-c2cc3cc(OC(C)=O)ccc3n21` (stereo unspecified) here?
Its T/C is 74%.
